A short description of series [1]: Binding affinity to alpha mannose in CD2Cl2 by NMR analysis.
A short description of series [2]: Cytotoxicity against human HeLa cells assessed as reduction in cell viability measured after 72 hrs by Celltiter-Glo luminescence assay. The series is classed as cell-based. The note with it: read-out: TC50. The gist of the method:
(§1)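 Vero or HeLa cells at 5,000/well were exposed to compound in duplicate for 72 h at 37 °C. Viability was read as cellular ATP by CellTiter-Glo luminescence and normalised to DMSO-treated cells as 100%. TC50 came from 4-parameter sigmoidal logistic fits.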

Series [3] in a line: Cytotoxicity against African green monkey Vero cells assessed as reduction in cell viability measured after 72 hrs by Celltiter-Glo luminescence assay. It counts as cell-based. The note with it: chlorocebus sabaeus, read-out: TC50. The gist of the method: as §1
(Cellular ATP, detected with luciferase, serves as a proxy for viable cell number.)

For series [4], the system named is Zika virus. Briefly: Antiviral activity against Zika virus harboring subgenomic GFP replicon infected in human HeLa cells assessed as reduction in viral infection preincubated for 30 mins followed by viral infection and measured after 72 hrs. It counts as functional, organism-based. The gist of the method:
(§2)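 Vero or HeLa cells (DMEM, 10% FBS) at 5,000/well were pretreated 30 min at room temperature; compound came from 10 mM DMSO stock diluted in medium. Cells were infected with reporter particles (ZIKV C-prM-E carrying a WNV GFP replicon) at a dose giving up to 1000 GFP+ cells/well. After 72 h at 37 °C, whole-well GFP+ counts were normalised to DMSO-treated infected cells. Wells were run in duplicate/triplicate, three experiments; IC50 taken from curve fits.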
On the technique in general: In antiviral work, replicon cells carry a viral genome segment that copies itself.

For series [5], the system named is Zika virus. Briefly: Antiviral activity against Zika virus harboring subgenomic GFP replicon infected in African green monkey Vero cells assessed as reduction in viral infection treated 24 hrs post-infection and measured 72 hrs post-infection. The series is classed as functional, organism-based. An outline of the steps:
(§3)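 Vero cells were infected with a predetermined dose of ZIKV GFP reporter virus particles. Compound was added 4 h or 24 h after infection. Plates were fixed 72 h post-infection and GFP+ cells per well counted by whole-well imaging.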

Series [6] can be described thus: Binding affinity to beta mannose in CD2Cl2 by NMR analysis.
Series [7] has as its system Zika virus. Nature of the series: Antiviral activity against Zika virus harboring subgenomic GFP replicon infected in African green monkey Vero cells assessed as reduction in viral infection treated 4 hrs post-infection and measured 72 hrs post-infection. It counts as functional, organism-based. An outline of the steps: as §3
Series [8] relates to Zika virus. Briefly: Antiviral activity against Zika virus harboring subgenomic GFP replicon infected in African green monkey Vero cells assessed as reduction in viral infection preincubated for 30 mins followed by viral infection and measured after 72 hrs. The series is classed as functional, organism-based. The note with it: for pIC50: Zika virus, Vero, read-out: IC50. An outline of the steps:
as §2

For series [9], the system named is Zika virus. Briefly: Antiviral activity against Zika virus harboring subgenomic GFP replicon infected in African green monkey Vero cells assessed as reduction in viral infection at 100 uM preincubated for 30 mins followed by viral infection and measured after 72 hrs. The series is classed as functional, organism-based.
The test system of series [10] is Zika virus. Briefly: Antiviral activity against Zika virus PRVABC-59 infected in African green monkey Vero cells assessed as reduction in viral infection at 8 uM pretreated for 30 mins followed by viral infection and measured by DAPI staining-based fluorescence microscopic method. It counts as functional, organism-based. The gist of the method:
(§4)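 Vero cells at 7,500/well were pretreated with compound for 30 min at room temperature. They were then infected with PRVABC59 at a titration-set dose giving ~2000-3000 infected cells/well. Cells were fixed and stained with 4G2 anti-envelope antibody plus Alexa 488 secondary. Whole wells were imaged and positive cells counted, in triplicate wells, with the experiment repeated. Microscopy images were taken with DAPI nuclear counterstain.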

The subject of series [11] is Zika virus. Briefly: Antiviral activity against Zika virus PRVABC-59 infected in African green monkey Vero cells assessed as reduction in viral infection up to 8 uM pretreated for 30 mins followed by viral infection and measured by 4G2 antibody based assay. It counts as functional, organism-based. An outline of the steps:
as §4

The test system of series [12] is Vero. Nature of the series: Inhibition of envelope glycoprotein N154Q mutant in Zika virus infected in African green monkey Vero cells assessed as reduction in viral infection up to 8 uM pretreated for 30 mins followed by viral infection and measured 72 hrs post-infection. The series is classed as cell-based. An outline of the steps: (§5)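 N154Q reporter particles were made by transfecting 293T cells 1:1 with C-prME-N154Q and subgenomic WNV GFP replicon plasmids, harvested at 48 h. Vero cells were pretreated with compound for 30 min at room temperature, then infected with wild-type or N154Q particles. GFP+ cells per well were counted from whole-well images at 72 h; mean ±SD of triplicate wells.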

Series [13] in a line: Therapeutic index, ratio of TC50 for African green monkey Vero cells to IC50 for Zika virus harboring subgenomic GFP replicon infected in African green monkey Vero cells. The series is classed as toxicity. The note with it: read-out: TI.
In series [14] the test system is Zika virus. Nature of the series: Antiviral activity against Zika virus PRVABC-59 infected in African green monkey Vero cells assessed as reduction in viral infection up to 200 uM pretreated for 30 mins followed by viral infection and measured by 4G2 antibody based assay. It counts as functional, organism-based. An outline of the steps:
as §4

The subject of series [15] is Vero. Briefly: Inhibition of envelope glycoprotein N154Q mutant in Zika virus infected in African green monkey Vero cells assessed as reduction in viral infection up to 200 uM pretreated for 30 mins followed by viral infection and measured 72 hrs post-infection. The series is classed as cell-based. The gist of the method: as §5
The subject of series [16] is Zika virus. Briefly: Antiviral activity against Zika virus PRVABC-59 infected in African green monkey Vero cells assessed as reduction in viral infection at 200 uM pretreated for 30 mins followed by viral infection and measured by DAPI staining-based fluorescence microscopic method. It counts as functional, organism-based. The gist of the method:
as §4

pIC50: −log10 of the molar value. Calls of active or inactive are those of the source. No cut-off for these calls is given here.

One may read the pIC50 as −log10 of the IC50, conventionally taken in molar units.

Consider `c1c[nH]c(CNCc2cc(CNCc3ccc[nH]3)cc(-c3cc(CNCc4ccc[nH]4)cc(CNCc4ccc[nH]4)c3)c2)c1`, for which the Ka was 1.4 ×10³ /M in series [1] and 3.6 ×10⁴ /M in series [6]. In addition, the CC50 at 72 h was 2.43 µM in [2] and 34.1 µM in [3]. For the same molecule, the negative logarithm of the IC50 (pIC50) with Zika virus [4] was 6.35; in the series with Zika virus [8], 6.44. Moreover, the result with Zika virus [5] and in the series with Zika virus [7] was inactive. In addition, the outcome with Zika virus [9] was Active.
For the molecule `c1csc(CNCc2cc(CNCc3cccs3)cc(-c3cc(CNCc4cccs4)cc(CNCc4cccs4)c3)c2)c1`, in [1], the Ka came out at 1.4 ×10² /M. Besides, the CC50 at 72 h in [2] stood at 2.47 µM; in series [3], 4.12 µM. The negative-log IC50 (pIC50) was 6.25 in the series with Zika virus [4] and 5.88 in the series with Zika virus [8]. The result in the series on Zika virus [5] and in the series with Zika virus [7] was inactive. For the same molecule, in series [6], the Ka result was “inactive”. Also, the result in the series on Zika virus [9] was Active.
For the molecule `O=C(NCc1cc(CNC(=O)c2cccs2)cc(-c2cc(CNC(=O)c3cccs3)cc(CNC(=O)c3cccs3)c2)c1)c1cccs1`, the negative-log IC50 (pIC50) with Zika virus [8] was less than 4.00. Besides, the outcome in the series with Zika virus [9] was Active.
As for `c1c[nH]c(CNCc2cc(CNCc3ccc[nH]3)cc(-c3cc(CNCc4ccc[nH]4)cc(Cn4cc(COCCOCCOCCOCc5cn(Cc6cc(CNCc7ccc[nH]7)cc(-c7cc(CNCc8ccc[nH]8)cc(CNCc8ccc[nH]8)c7)c6)nn5)nn4)c3)c2)c1`, the figures for the Ka in [1] and in series [6] were 2.6 ×10³ /M and 1.7 ×10³ /M, respectively. Also, the CC50 at 72 h in series [2] turned out to be 2.48 µM; in series [3] it was 36.2 µM. Besides, the pIC50 in the series with Zika virus [4] is 6.62; in the series with Zika virus [8], 6.80. For the same molecule, the result in the series with Zika virus [5] and in the series with Zika virus [7] was inactive. For the same molecule, the outcome with Zika virus [10], with Zika virus [11] and with Zika virus [9] was Active. Besides, in the series on Vero [12], the inhibition result is “Active”. Moreover, in series [13], the selectivity ratio was greater than 220.
Consider `c1coc(CNCc2cc(CNCc3ccco3)cc(-c3cc(CNCc4ccco4)cc(Cn4cc(COCCOCCOCCOCc5cn(Cc6cc(CNCc7ccco7)cc(-c7cc(CNCc8ccco8)cc(CNCc8ccco8)c7)c6)nn5)nn4)c3)c2)c1`, for which the values for the CC50 at 72 h in series [2] and in series [3] were 2.22 µM and 51.5 µM, respectively. Moreover, the negative logarithm of the IC50 (pIC50) was 5.86 in the series on Zika virus [4] and 4.91 in the series with Zika virus [8]. The outcome with Zika virus [9] was Active.
Regarding `Cc1ccc(C(=O)Nc2ccc(S(=O)(=O)O)c3cc(S(=O)(=O)O)cc(S(=O)(=O)O)c23)cc1NC(=O)c1cccc(NC(=O)Nc2cccc(C(=O)Nc3cc(C(=O)Nc4ccc(S(=O)(=O)O)c5cc(S(=O)(=O)O)cc(S(=O)(=O)O)c45)ccc3C)c2)c1` [SURAMIN], the CC50 at 72 h in [3] was greater than 200 µM. Also, the outcome in the series with Zika virus [14] and with Zika virus [16] was Active. Moreover, the outcome with Zika virus [5] and in the series on Zika virus [7] was inactive. In the series on Zika virus [8], the Activity entry is “Dose-dependent effect”. Further, the pIC50 in the series with Zika virus [8] was 4.36. Also, in the series on Vero [15], the inhibition result was “Active”.
As for `c1coc(CNCc2cc(CNCc3ccco3)cc(-c3cc(CNCc4ccco4)cc(CNCc4ccco4)c3)c2)c1`, the Ka was found to be 1.1 ×10² /M in series [1] and 5.4 ×10¹ /M in series [6]. Also, the CC50 at 72 h in series [2] is 2.51 µM; in series [3] it was 5.43 µM. For the same molecule, the pIC50 was 6.46 in the series with Zika virus [4] and 5.95 in the series on Zika virus [8]. In addition, the result in the series with Zika virus [5] and with Zika virus [7] was inactive. In addition, the outcome in the series with Zika virus [9] was Active.
With `C(=N\Cc1cc(C/N=C/c2ccco2)cc(-c2cc(C/N=C/c3ccco3)cc(C/N=C/c3ccco3)c2)c1)/c1ccco1`, the Ka is 2 ×10² /M in series [1] and 3.7 ×10¹ /M in series [6]. Also, in the series on Zika virus [8], the pIC50 was less than 4.00. In addition, in the series on Zika virus [9], the outcome was Active.
As to `C(=N\Cc1cc(C/N=C/c2ccc[nH]2)cc(-c2cc(C/N=C/c3ccc[nH]3)cc(C/N=C/c3ccc[nH]3)c2)c1)/c1ccc[nH]1`, the Ka is 3 ×10³ /M in series [1] and 2.4 ×10³ /M in series [6]. Also, the CC50 at 72 h is 17.6 µM in series [2] and 46.1 µM in [3]. Further, the negative logarithm of the IC50 (pIC50) is 5.51 with Zika virus [4] and 5.87 in the series with Zika virus [8]. The outcome with Zika virus [5] and in the series with Zika virus [7] was inactive. The outcome in the series with Zika virus [9] was Active.
Consider `NCc1cc(CN)cc(-c2cc(CN)cc(CN)c2)c1`, for which the pIC50 with Zika virus [8] is less than 4.00. Also, the outcome in the series with Zika virus [9] was Active.
In the case of `O=C(NCc1cc(CNC(=O)c2ccco2)cc(-c2cc(CNC(=O)c3ccco3)cc(CNC(=O)c3ccco3)c2)c1)c1ccco1`, the IC50 result with Zika virus [8] (vero) is listed as “Nd(Insoluble)”. Also, the result in the series with Zika virus [9] was Active.
Take `C(=N\Cc1cc(C/N=C/c2cccs2)cc(-c2cc(C/N=C/c3cccs3)cc(C/N=C/c3cccs3)c2)c1)/c1cccs1`: the Ka result in [1] and in [6] was “inactive” in each case. Further, the pIC50 in the series with Zika virus [8] is less than 4.00. Also, the outcome in the series with Zika virus [9] was Active.
With `Cn1ccnc1CNCc1cc(CNCc2nccn2C)cc(-c2cc(CNCc3nccn3C)cc(CNCc3nccn3C)c2)c1`, the Ka came to 4.4 ×10³ /M in [1] and 5.9 ×10² /M in [6]. The negative-log IC50 (pIC50) with Zika virus [8] was less than 4.00. The result with Zika virus [9] was Active.
